Laboratory results as given in ChEMBL document CHEMBL4152217, “Quinonoid compounds via reactions of lawsone and 2-aminonaphthoquinone with α-bromonitroalkenes and nitroallylic acetates: Structural diversity by C-ring modification and cytotoxic evaluation against cancer cells” (Eur J Med Chem, 2018).

Columns and labels:
[1] = system: L929; assay: Cytotoxicity against mouse L929 cells assessed as reduction in cell viability after 72 hrs by MTT assay; assay type: cell-based; settings: L929, 72 h
In short: (§1)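 MTT viability assay. Cancer lines grown in RPMI 1640 and L929 fibroblasts in DMEM, each with 10% FBS, 2 mM glutamine, penicillin/streptomycin, 37 °C, 5% CO2. PBMC were taken from healthy donors by density-gradient centrifugation, kept in RPMI with 20% FBS and stimulated with 2% phytohemagglutinin. Cells were exposed 72 h (0.01–27.32 µM). MTT 0.5 mg/mL for 3 h, absorbance read at 550 nm. IC50 with 95% CI from nonlinear regression; triplicate, ≥3 independent experiments.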

[2] = system: SF-295; assay: Cytotoxicity against human SF295 cells assessed as reduction in cell viability after 72 hrs by MTT assay; settings: SF-295, 72 h
[3] = system: NCI-H460; assay: Cytotoxicity against human NCI-H460 cells assessed as reduction in cell viability after 72 hrs by MTT assay; settings: NCI-H460, 72 h
[4] = system: PBMC; assay: Cytotoxicity against human PBMC cells assessed as reduction in cell viability after 72 hrs by MTT assay
[5] = system: HL-60; assay: Cytotoxicity against human HL60 cells assessed as reduction in cell viability after 72 hrs by MTT assay; assay type: functional, cell-based; settings: HL-60, 72 h; in short: as §1
[6] = system: PC-3; assay: Cytotoxicity against human PC3 cells assessed as reduction in cell viability after 72 hrs by MTT assay; assay type: functional, cell-based; settings: PC-3, 72 h; in short: as §1
[7] = system: HCT-116; assay: Cytotoxicity against human HCT116 cells assessed as reduction in cell viability after 72 hrs by MTT assay; assay type: functional, cell-based; settings: HCT-116, 72 h; in short: as §1

SMILES | IC50 [1] | IC50 [2] | IC50 [3] | IC50 [4] | IC50 [5] | IC50 [6] | IC50 [7]
COc1ccc(-c2cn(-c3ccc(F)cc3)c3c2C(=O)c2ccccc2C3=O)cc1 | > 13.2 µM | > 13.2 µM | > 13.2 µM | > 13.2 µM | > 13.2 µM | > 13.2 µM | > 13.2 µM
CCOC(=O)Cc1c(-c2cccs2)c2c(n1-c1ccccc1)C(=O)c1ccccc1C2=O | > 11.3 µM | > 11.3 µM | > 11.3 µM | > 11.3 µM | 2.63 µM | > 11.3 µM | > 11.3 µM
CCOC(=O)Cc1oc2c(c1-c1ccccc1)C(=O)c1ccccc1C2=O | > 13.9 µM | > 13.9 µM | 8.86 µM | > 13.9 µM | 8.38 µM | > 13.9 µM | 12.5 µM
CCOC(=O)Cc1c(-c2ccc(C)cc2)c2c(n1-c1ccc(OC)cc1)C(=O)c1ccccc1C2=O | > 10.4 µM | > 10.4 µM | > 10.4 µM | > 10.4 µM | 3.36 µM | > 10.4 µM | > 10.4 µM
COc1ccc(-n2cc(-c3ccccc3)c3c2C(=O)c2ccccc2C3=O)cc1 | > 13.2 µM | > 13.2 µM | > 13.2 µM | > 13.2 µM | > 13.2 µM | > 13.2 µM | > 13.2 µM
COc1ccc(-n2cc(-c3ccco3)c3c2C(=O)c2ccccc2C3=O)cc1 | > 13.5 µM | > 13.5 µM | > 13.5 µM | > 13.5 µM | > 13.5 µM | > 13.5 µM | > 13.5 µM
CCOC(=O)Cc1oc2c(c1-c1ccc(OC)c(OC)c1)C(=O)c1ccccc1C2=O | 8.47 µM | > 11.9 µM | 7.53 µM | > 11.9 µM | 3.97 µM | > 11.9 µM | 6.16 µM
CCOC(=O)Cc1oc2c(c1/C=C/c1ccccc1)C(=O)c1ccccc1C2=O | > 13 µM | > 13 µM | > 13 µM | > 13 µM | 10.7 µM | > 13 µM | > 13 µM
COc1ccc(-c2cn(-c3ccccc3)c3c2C(=O)c2ccccc2C3=O)cc1 | > 13 µM | > 13 µM | > 13 µM | > 13 µM | > 13 µM | > 13 µM | > 13 µM
CCOC(=O)Cc1oc2c(c1-c1ccc(OC)cc1)C(=O)c1ccccc1C2=O | > 12.8 µM | > 12.8 µM | > 12.8 µM | > 12.8 µM | > 12.8 µM | > 12.8 µM | > 12.8 µM
CCOC(=O)Cc1oc2c(c1-c1ccc(C)cc1)C(=O)c1ccccc1C2=O | > 13.4 µM | > 13.4 µM | > 13.4 µM | > 13.4 µM | > 13.4 µM | > 13.4 µM | > 13.4 µM
CCOC(=O)Cc1oc2c(c1-c1cccs1)C(=O)c1ccccc1C2=O | > 27.3 µM | > 27.3 µM | 9.09 µM | > 27.3 µM | 5.91 µM | > 27.3 µM | 13.7 µM
CCOC(=O)Cc1oc2c(c1-c1ccco1)C(=O)c1ccccc1C2=O | > 14.3 µM | > 14.3 µM | > 14.3 µM | > 14.3 µM | > 14.3 µM | > 14.3 µM | > 14.3 µM
CCOC(=O)Cc1c(-c2ccc(OC)c(OC)c2)c2c(n1-c1ccc(Cl)cc1)C(=O)c1ccccc1C2=O | > 9.45 µM | > 9.45 µM | > 9.45 µM | > 9.45 µM | > 9.45 µM | > 9.45 µM | > 9.45 µM
CCOC(=O)Cc1c(-c2ccc(OC)c(OC)c2)c2c(n1-c1cccc(Br)c1)C(=O)c1ccccc1C2=O | > 8.72 µM | > 8.72 µM | > 8.72 µM | > 8.72 µM | > 8.72 µM | > 8.72 µM | > 8.72 µM
COc1ccc(-n2cc(-c3ccc(F)cc3)c3c2C(=O)c2ccccc2C3=O)cc1 | > 12.6 µM | > 12.6 µM | > 12.6 µM | > 12.6 µM | > 12.6 µM | > 12.6 µM | > 12.6 µM
COc1ccc(-c2cn(-c3ccc(Cl)cc3)c3c2C(=O)c2ccccc2C3=O)cc1 | > 12.6 µM | > 12.6 µM | > 12.6 µM | > 12.6 µM | > 12.6 µM | > 12.6 µM | > 12.6 µM
CCOC(=O)Cc1c(-c2ccccc2)c2c(n1-c1ccc(C)cc1)C(=O)c1ccccc1C2=O | > 11.1 µM | > 11.1 µM | > 11.1 µM | > 11.1 µM | > 11.1 µM | > 11.1 µM | > 11.1 µM
